HSF-1 act – increases HSF-1 driven luciferase reporter signal | 1.7% of 300,000 active | NIH3T3-HGL HSF-1 luciferase reporter, MG132, 8 h; 100% = twice DMSO control signal | activation, % at 9 µM;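 active means mean replicate activation of at least 50% with a set share of replicates each reaching 50%; inconclusive means only one of those two conditions met; inactive means mean below 50% and too few replicates reaching it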;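 further: 0% = median of the neutral control wells and 100% = twice that signal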
core dimer inh – HCV core protein dimerization inhibition | AID 1899 | 0.33% of 300,000 active | TR-FRET GST/Flag-core106 dimerization, 1536-well | inhibition, % at 5 µM;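 active means inhibition above the mean of all tested compounds plus 3 SD, set per screening campaign, cut at about 45% in these data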
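Material: GST/Flag-tagged HCV core106 proteins. Incubation: 4 h, 22.5 °C incubation. Read-out basis: inhibition (%) from 671 over 617 nm ratio. Measured by: TR-FRET, excitation 340 nm, emission 617 and 671 nm.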
PHOSPHO1 inh – PHOSPHO1 (human) inhibition; 1.1% of 290,000 active; recombinant PHOSPHO1, absorbance phosphatase assay; inhibition, % at 13.3 µM; Q8TCT1; in the data active means inhibition above about 60%
Target sequence (Q8TCT1 whole entry, looked up): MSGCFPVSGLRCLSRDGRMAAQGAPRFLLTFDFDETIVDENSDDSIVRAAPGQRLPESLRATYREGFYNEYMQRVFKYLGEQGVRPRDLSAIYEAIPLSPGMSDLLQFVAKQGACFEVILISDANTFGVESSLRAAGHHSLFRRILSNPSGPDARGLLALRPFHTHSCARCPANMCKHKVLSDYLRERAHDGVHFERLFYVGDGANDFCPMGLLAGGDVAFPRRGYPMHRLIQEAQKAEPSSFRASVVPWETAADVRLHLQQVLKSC
AI-2 QS mod – modulators of Vibrio harveyi AI-2 quorum sensing system | AID 2094 | activity change, % at 7.5 µM | Vibrio harveyi JMH597 AI-2 luminescence/OD600 ratio, 9 h; stronger effect = lower value; strain lacks LuxN and CqsS sensors; 0 = neutral-control median | 0.4% of 300,000 active; in the data active means activity change below about -75%, passing the limit was not always enough; inconclusive means no clear call, values can overlap the other calls;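 further: luminescence divided by OD600 gain over 9 h not by final OD600 alone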
HSF1 inhib – HSF1 inhibition; NIH3T3-HGL HSE-luciferase, MG132-induced, luminescence 8 h; stronger effect = lower value; activity change, negative = inhibition, % at 7.5 µM (by protocol); 0.77% of 300,000 active;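 active means more than half of replicate wells show activity change below -50%, luminescence cut by over half; inconclusive means some wells, but at most half, below -50%; inactive means no replicate well below -50%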;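 further: luciferase reports HSF-1 transcriptional activity via heat shock element; 0% = median of DMSO wells and -100% = zero luminescence signal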
ALR inh – human ALR oxidase inhibition via reduced H2O2; 3.8% of 290,000 active; purified ALR, DTT oxidation, H2O2 HRP-luminol luminescence; AID 485317; P55789; inhibition, % (test concentration not listed);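 active means mean replicate inhibition above about 79%, with every replicate also reaching it, limit read from the data; inconclusive means only one of the two criteria met; inactive means mean below limit and not every replicate reaching it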
Target sequence (P55789 whole entry, looked up): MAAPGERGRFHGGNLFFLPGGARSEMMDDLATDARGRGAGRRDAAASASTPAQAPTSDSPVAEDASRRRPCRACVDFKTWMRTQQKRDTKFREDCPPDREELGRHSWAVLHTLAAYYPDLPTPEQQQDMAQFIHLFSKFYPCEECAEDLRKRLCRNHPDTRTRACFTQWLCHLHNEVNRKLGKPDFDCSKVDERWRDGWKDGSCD
* hit, by the source's call; ? = inconclusive; nt = not tested or not shown. Sampled rows, rich in hits. Any-hit rate of the full collection: about 6.8%.

SMILES | HSF-1 act | core dimer inh | PHOSPHO1 inh | AI-2 QS mod | HSF1 inhib | ALR inh
Cc1ccc(-n2c(SCC(=O)N3CCCCC3)nc(O)c(Cc3ccccc3)c2=O)cc1 | 4.1 | -16.8 | 52.6 | 1.7 | 7.4 | 11.9
COC(=O)c1ccc(-c2nn(C)c(=O)c3ccccc23)cc1 | 8.0 | 3.9 | -10.0 | 16.6 | 0.7 | -20.1
COCCN(C(=O)COC(=O)CSc1ccc(Cl)cc1)c1c(N)n(Cc2ccccc2)c(=O)[nH]c1=O | -2.8 | -4.0 | nt | 17.6 | -4.6 | -14.5
COc1ccccc1N1CCN(CC(C)N(C(=O)C2CCCCC2)c2ccccn2)CC1 (configuration not stated) | -3.3 | 2.7 | nt | 40.4 | -4.8 | 32.5
COC(=O)Oc1ccc(/C=N/NC(=O)CSCc2ccccc2Br)cc1OC | 7.7 | 9.8 | 17.1 | 12.5 | -4.1 | 98.9*
CC(=O)Nc1ccc(C(=O)OCCCOC(=O)c2ccc(NC(C)=O)cc2)cc1 | 4.5 | -8.6 | 47.6 | 7.4 | 3.3 | -1.0
O=C(O)c1[nH]c2ccccc2c1NS(=O)(=O)Cc1ccccc1 | 0.6 | -4.7 | 34.1 | 12.2 | -0.8 | 98.6*
Cc1ccc(S(=O)(=O)N2CCOCC2)cc1NC(=O)CN1CCN(c2ccc(O)cc2)CC1 | -2.2 | -1.2 | 5.6 | 18.3 | 2.3 | 96.8*
Cc1ccc(NC(=O)c2cc3cccc([N+](=O)[O-])c3[nH]2)cc1 | 164.5* | 5.5 | 36.8 | -3.0 | 88.2 | -15.5
C=C1CCN([C@@H](Cc2ccccc2)C(=O)NCc2ccc(Cl)cc2)S(=O)(=O)c2ccccc21 | 9.2 | 13.8 | nt | 21.0 | 16.8 | -4.1
Cc1cc(C(=O)Nc2nnc(C3CCCCC3)s2)no1 | 4.0 | 1.6 | -23.2 | 38.2 | 2.8 | 86.4*
C=CCn1c(SCC(=O)Nc2nncs2)nnc1-c1ccco1 | -5.0 | 0.1 | -73.9 | 7.6 | -5.0 | nt
COC(=O)C(C)NC(=O)C12CC3CC(C1)CC(c1ccc(C)cc1)(C3)C2 (configuration not stated) | 6.4 | -6.7 | 9.7 | 15.7 | -5.4 | nt
CCOc1cc(/C=C2\C(=O)NN(c3ccccc3)C2=O)cc([N+](=O)[O-])c1O | 11.1 | -3.3 | -5.3 | 64.8 | 0.7 | 95.4*
O=C(O)/C=C/C(=O)Nc1ccc2c(c1)C(=O)c1ccccc1C2=O | 14.9 | 10.5 | 41.8 | 6.8 | 16.7 | 96.7*
N#CC1=C2SCN(c3ccccc3)CN2C(=O)CC1c1ccccc1Cl (configuration not stated) | -16.5 | -4.2 | 85.7* | 17.8 | -8.2 | -9.4
N#CC(c1ccccc1)N(CCCCl)C(=O)c1ccc(Br)cc1 (configuration not stated) | 5.3 | 0.1 | -2.5 | -1.7 | 1.7 | -5.2
O=C(O)CN1C(=O)/C(=C\c2cc(Br)ccc2OCc2ccccc2Cl)SC1=S | 14.0 | 12.4 | nt | 1.2 | -7.4 | 8.1
Cc1n[nH]c(=S)c2nn(-c3cccc(Cl)c3)c(C)c12 | 0.7 | nt | -36.9 | 29.6 | 1.6 | nt
Cc1cc(NS(=O)(=O)c2ccc(NC(=O)Cc3cccs3)cc2)no1 | 1.6 | 1.9 | -60.5 | -78.1* | -3.9 | nt
Cn1cc(SCC(=O)NCC2CCCO2)c2ccccc21 (configuration not stated) | -23.5 | -6.5 | -16.2 | 3.3 | -10.4 | 97.4*
O=C(NCCCN1CCOCC1)c1ccc2c(c1)N(Cc1ccc(F)cc1)CCS2 | 12.8 | -1.5 | 17.4 | -0.7 | 5.4 | 98.9*
COc1ccc(S(=O)(=O)Nc2ccncc2)c(C)c1C | 59.9* | 0.7 | 16.1 | 29.9 | 28.7 | nt
Oc1ccc(-c2n[nH]c(=S)n2-c2ccc3c(c2)OCCO3)c(O)c1 | -37.6 | -7.2 | 7.1 | 27.2 | -21.8 | 85.9*
Clc1ccc(-c2nnc(CNC3CC3)o2)cc1 | 36.5 | 0.6 | 1.7 | 11.4 | 18.6 | -15.3
SMILES | HSF-1 act | core dimer inh | PHOSPHO1 inh | AI-2 QS mod | HSF1 inhib | ALR inh
NC(=O)CSC1=N/C(=C\c2ccco2)C(=O)N1c1ccc(OC(F)F)cc1 | 72.3* | 12.5 | 32.0 | 9.0 | 53.2 | -16.0
Cc1noc(C)c1CSCC(=O)NC1=NCCS1 | -8.4 | -3.2 | 1.8 | 14.7 | -2.1 | 97.2*
CC(/C=N/NC(=O)c1cc(-c2ccccc2)nc2ccccc12)=C\c1ccco1 | 54.5* | 50.5* | -6.8 | 31.1 | 18.8 | -4.8
Cc1cc(C)c(C(=O)N2CCCC(C(=O)c3cc(F)ccc3F)C2)o1 (configuration not stated) | -12.8 | 6.9 | 26.2 | 21.4 | -10.5 | -1.3
Nc1ccc(N2CCN(c3ccc(F)cc3)CC2)cc1 | 2.7 | -6.2 | 38.5 | 10.0 | -11.6 | 99.0*
O=C(NN=Cc1ccc(F)cc1)c1cccc(S(=O)(=O)N2CCCC2)c1 | nt | nt | nt | nt | nt | -14.6
Nc1cc(C(=O)O)c(N)c2c1C(=O)c1ccccc1C2=O | 10.3 | -127.0 | 25.1 | 51.9 | 6.9 | 99.5*
Cc1ccc(C)c(SCC(=O)Nc2ccc(C)c(S(=O)(=O)N3CCOCC3)c2)c1 | nt | nt | nt | nt | nt | -1.4
CCOC(=O)CNc1nc(C(C)(C)C)nc2c1nnn2Cc1ccccc1 | 1.0 | 8.0 | 19.0 | -5.6 | 0.1 | nt
CC(C)(C)c1nc2c(Br)cc(Br)cc2c(=O)o1 | 11.9 | -2.6 | -2.4 | 45.7 | -1.3 | -6.3
C=CCn1c(SCC(=O)c2ccc(CNC(C)=O)o2)nc2ccccc2c1=O | 7.2 | 49.0* | 14.1 | 24.7 | -7.9 | 31.2
COc1ccc(-c2nc(CS(=O)CC(=O)NC(C)CCc3ccccc3)c(C)o2)cc1OC (configuration not stated) | 12.5 | -10.6 | 22.5 | nt | 1.8 | 99.3*
CC1Cc2ccccc2N1C(=O)CSc1nnnn1C(C)C (configuration not stated) | 26.6 | 1.5 | 62.3* | 6.2 | 5.2 | -18.3
Cc1ccnn1-c1ccc(C(=O)NCc2ccccc2CN2CCOCC2)cc1 | nt | nt | nt | nt | nt | -4.0
CCOc1ccc(-n2c(N)c(C(=O)NCc3cccnc3)sc2=S)cc1 | 12.7 | -0.1 | 26.7 | 1.5 | 11.3 | 5.1
Cc1ccc(NC2CCCN(C(=O)c3cn(C)c4ccccc34)C2)cc1C (configuration not stated) | 1.9 | -4.6 | -0.6 | 15.1 | 2.0 | 92.3*
CNCC(=O)N1CCN(c2ncc(C(F)(F)F)cc2Cl)CC1 | -5.9 | -6.2 | -7.9 | 6.2 | 2.7 | -5.4
CCOc1ccc(NC(=O)c2ccc(CC)s2)c([N+](=O)[O-])c1 | 30.2 | 2.2 | 51.4 | 22.1 | 18.9 | -2.9
CCCC(C)C(=O)Nc1nnc(CCc2ccccc2)s1 (configuration not stated) | -0.3 | 10.9 | 24.3 | 5.6 | 2.8 | nt
COc1ccc(C2SCC(=O)N2Cc2ccccc2)cc1 (configuration not stated) | 7.3 | -12.5 | -12.2 | -4.1 | -5.3 | 81.2*

Bioassay records deposited in PubChem BioAssay by several laboratories.
